Our source for the inhibition of growth and inhibition values is ChEMBL document CHEMBL3044755, “5-Methyl-1,2,3-thiadiazoles synthesized via ugi reaction and their fungicidal and antiviral activities” (J Agric Food Chem, 2010).

Usually inhibition stands for the drop in the measured response relative to a control, in per cent. Lower therefore signals little suppression.

Type in all cases: functional
Assay [1] has as its system Cercospora beticola. In words: Fungicidal activity against Cercospora beticola at 50 ug/ml by growth inhibition method. As to conditions: read-out: GI. In outline:
(§1)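 Mycelial growth inhibition on potato dextrose agar. The panel covered Alternaria solani, Botrytis cinerea, Cercospora arachidicola, C. beticola, Colletotrichum lagenarium, Fusarium oxysporum, Gibberella zeae, Puccinia triticina, Phytophthora infestans, Physalospora piricola, Pellicularia sasakii and Rhizoctonia solani.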

In assay [2] the test system is Fusarium graminearum. As to the kind of experiment: Fungicidal activity against Fusarium graminearum at 50 ug/ml by growth inhibition method. As to conditions: read-out: GI. In outline:
as §1

Assay [3] has as its system Botrytis cinerea. As to the kind of experiment: Fungicidal activity against Botryotinia fuckeliana at 50 ug/ml by growth inhibition method. As to conditions: read-out: GI. In outline: as §1
The subject of assay [4] is Colletotrichum lagenaria. In words: Fungicidal activity against Colletotrichum lagenaria at 50 ug/ml by growth inhibition method. As to conditions: read-out: GI. The essentials: as §1
Assay [5] deals with Phytophthora infestans. In words: Fungicidal activity against Phytophthora infestans at 50 ug/ml by growth inhibition method. As to conditions: read-out: GI. In outline: as §1
For assay [6], the system named is Botryosphaeria berengeriana. As to the kind of experiment: Fungicidal activity against Botryosphaeria berengeriana at 50 ug/ml by growth inhibition method. As to conditions: read-out: GI. In outline: as §1
Assay [7] has as its system Tobacco mosaic virus. In words: In vitro antiviral activity against Tobacco mosaic virus (TMV) infected tobacco leaves at 500 ug/ml.
For assay [8], the system named is Mycosphaerella arachidis. In words: Fungicidal activity against Mycosphaerella arachidis at 50 ug/ml by growth inhibition method. As to conditions: read-out: GI. The essentials: as §1
Assay [9] deals with Alternaria solani. In words: Fungicidal activity against Alternaria solani at 50 ug/ml by growth inhibition method. To be noted: read-out: GI. The essentials:
as §1

The test system of assay [10] is Fusarium oxysporum. In words: Fungicidal activity against Fusarium oxysporum at 50 ug/ml by growth inhibition method. As to conditions: read-out: GI. In outline: as §1
Assay [11] relates to Thanatephorus cucumeris. In words: Fungicidal activity against Thanatephorus cucumeris at 50 ug/ml by growth inhibition method. To be noted: read-out: GI. The essentials: as §1
Assay [12] has as its system Tobacco mosaic virus. As to the kind of experiment: In vitro antiviral activity against Tobacco mosaic virus (TMV) infected tobacco leaves at 200 ug/ml.
The subject of assay [13] is Tobacco mosaic virus. In words: In vitro antiviral activity against Tobacco mosaic virus (TMV) infected tobacco leaves at 100 ug/ml.
The subject of assay [14] is Rhizoctonia solani. In words: Fungicidal activity against Rhizoctonia solani at 50 ug/ml by growth inhibition method. To be noted: read-out: GI. In outline:
as §1

The subject of assay [15] is Puccinia triticina. As to the kind of experiment: Fungicidal activity against Puccinia triticina at 50 ug/ml by growth inhibition method. To be noted: read-out: GI. The essentials: as §1

Consider `Cc1ccc(N(C(=O)c2nnsc2C)C(C(=O)NC(C)C)c2cccc(Cl)c2)cc1Cl` (configuration not stated), for which the inhibition of growth at 50 µg/mL was 9% in assay [1]; 4% in assay [2]; 76% in assay [3]; 14% in assay [4]; 14% in assay [5]; 40% in [6]. Moreover, the inhibition of growth at 50 µg/mL in assay [8] came out at 8%; in assay [9], 37%; in assay [10], 26%; in assay [11], 62%. For the same compound, in assay [7], testing at 500 µg/mL gave an inhibition of 9%. The inhibition at 200 µg/mL in assay [12] was 6%.

Consider `Cc1ccc(N(C(=O)c2nnsc2C)C(C(=O)NC(C)C)c2ccccc2O)cc1Cl` (configuration not stated), for which the inhibition of growth at 50 µg/mL in assay [1] was 0%; in [2], 18%; in assay [3] it was 75%; in assay [4], 7%; in assay [5], 24%; in assay [6], 39%. Moreover, the inhibition of growth at 50 µg/mL in assay [8] is 9%; in assay [9], 38%; in assay [10] it was 18%; in [11], 47%. The compound further had an inhibition at 100 µg/mL in assay [13] of 18%. The compound further gave an inhibition at 500 µg/mL in assay [7] of 23%.

As for `Cc1ccc(N(C(=O)c2nnsc2C)C(C(=O)NC(C)C)c2cccc(O)c2)cc1Cl` (configuration not stated), the inhibition of growth at 50 µg/mL in [1] stood at 23%; in assay [2] it was 15%; in assay [3], 73%; in assay [4], 13%; in assay [5], 30%; in [6], 45%. In addition, the inhibition of growth at 50 µg/mL came out at 14% in assay [8], 33% in assay [9], 30% in assay [10] and 59% in assay [11]. For the same compound, testing at 100 µg/mL in assay [13] gave an inhibition of 13%. This compound also came in with an inhibition at 500 µg/mL in [7] of 24%.

As to `Cc1ccc(N(C(=O)c2nnsc2C)C(C(=O)NC(C)C)c2cccc(F)c2)cc1Cl` (configuration not stated), the inhibition of growth at 50 µg/mL in assay [1] was found to be 33%; in assay [2] it was 23%; in assay [3], 78%; in assay [4], 10%; in [5], 18%; in [6] it was 38%. Also, the inhibition of growth at 50 µg/mL in assay [8] was found to be 21%; in assay [9], 42%; in assay [10], 19%; in [11] it was 69%. The compound also yielded an inhibition at 100 µg/mL in assay [13] of 34%. In addition, the inhibition at 500 µg/mL in assay [7] came out at 18%.

Take `Cc1ccc(N(C(=O)c2nnsc2C)C(C(=O)NC(C)C)c2ccccc2F)cc1Cl` (configuration not stated): the inhibition of growth at 50 µg/mL was 25% in assay [1]; 37% in assay [2]; 73% in [3]; 10% in assay [4]; 15% in assay [5]; 33% in [6]. Further, the inhibition of growth at 50 µg/mL was found to be 21% in assay [8], 40% in [9], 21% in assay [10] and 67% in [11]. In [13], this compound came in with an inhibition at 100 µg/mL of 32%. This compound displayed an inhibition at 500 µg/mL in [7] of 34%.

As for `Cc1ccc(N(C(=O)c2nnsc2C)C(C(=O)NC2CCCCC2)c2ccccc2)cc1F` (configuration not stated), the inhibition of growth at 50 µg/mL in assay [1] was 0%; in assay [2], 27%; in [4] it was 0%; in assay [5] it was 38%; in [6], 69%; in [8], 18%. Moreover, the inhibition of growth at 50 µg/mL in [14] came out at 0%; in assay [15] it was 0%; in assay [9], 25%; in assay [11], 65%. The same compound came in with an inhibition at 100 µg/mL in [13] of 51%. The compound further yielded an inhibition at 500 µg/mL in assay [7] of 71%.
